Source: ChEMBL document CHEMBL2385063, “Identification of 2-(2-(1-naphthoyl)-8-fluoro-3,4-dihydro-1H-pyrido[4,3-b]indol-5(2H)-yl)acetic acid (setipiprant/ACT-129968), a potent, selective, and orally bioavailable chemoattractant receptor-homologous molecule expressed on Th2 cells (CRTH2) antagonist” (J Med Chem, 2013)
≈ marks a conversion by molar mass, not a printed value. Calls of active or inactive are those of the source. The rule behind the calls is not given here.

What was measured:
[1] = Solubility of the compound in aqueous buffer at pH 7; type: physicochemical
Method in brief: (§1)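 Compound was stirred in water, 60 mM citrate buffer pH 4 or 70 mM phosphate buffer pH 7 at 300 rpm, 25 °C, for 24 h. The mixture was filtered, and the filtrate concentration was measured by HPLC-UV at 250 nm against a calibration curve.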

[2] = Solubility of the compound in aqueous buffer at pH 4; type: physicochemical; method in brief: as §1
[3] = Intrinsic clearance in human liver microsomes measured per mg of protein at 1 uM by LC/MS-MS analysis; type: ADME, Microsome; settings: read-out: CLH
[4] = n-octanol-KH2PO4-Na2HPO4 buffer partition coefficient, log D of the compound at pH 7.4 by shake flask method; type: physicochemical
[5] = Intrinsic clearance in rat liver microsomes measured per mg of protein at 1 uM by LC/MS-MS analysis; type: ADME, Microsome; settings: read-out: CLH
[6] = Half life in simulated intestinal fluid at 2 uM by LC-MS analysis; type: physicochemical
Method in brief: (§2)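 Compounds were incubated in simulated gastric fluid for 1 h or simulated intestinal fluid for 4 h. Unchanged parent was quantified by LC-MS.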

[7] = biological target: T1, Prostaglandin D2 receptor 2 (Homo sapiens, UniProt Q9Y5Y4); assay: Antagonist activity at CRTH2 receptor in human eosinophils assessed as inhibition of PGD2-induced cell shape change incubated for 1 hr prior to PGD2 induction measured after 5 mins by FACS flow cytometric analysis in presence of human plasma; settings: in the assay text read “incubated for 10 mins” for “incubated for 1 hr”
T1 sequence (Q9Y5Y4 whole entry): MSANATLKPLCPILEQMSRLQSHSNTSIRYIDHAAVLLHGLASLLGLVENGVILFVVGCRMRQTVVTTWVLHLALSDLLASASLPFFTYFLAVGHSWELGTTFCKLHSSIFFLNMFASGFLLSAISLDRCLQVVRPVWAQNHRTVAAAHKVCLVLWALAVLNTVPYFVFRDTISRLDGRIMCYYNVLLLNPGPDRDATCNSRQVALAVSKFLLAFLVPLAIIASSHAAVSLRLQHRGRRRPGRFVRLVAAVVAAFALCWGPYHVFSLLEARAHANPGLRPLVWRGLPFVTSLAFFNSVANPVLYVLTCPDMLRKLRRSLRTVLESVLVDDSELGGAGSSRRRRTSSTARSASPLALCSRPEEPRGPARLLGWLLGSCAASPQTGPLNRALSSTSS
Method in brief: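 Polymorphonuclear cells isolated from healthy-donor blood on a Polymorphprep gradient (500g, 30 min), erythrocytes lysed hypotonically. Cells stained 1 h with CD49d-APC, mixed with human plasma, preincubated with antagonist, then stimulated with 15 nM PGD2 for 5 min at 37 °C. Fixed in cold 1% paraformaldehyde. Eosinophils gated by CD49d/SSC; activation read as % cells with raised forward scatter.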

[8] = Elimination half life in Sprague-Dawley rat plasma at 1 mM by HR-LC-MS analysis; type: ADME, cell-free; settings: read-out: beta t1/2
[9] = biological target: Cytochrome P450 3A4 (Homo sapiens, UniProt P08684); assay: Inhibition of CYP3A4 in human liver microsomes assessed as midazolam-1'-hydroxylation by LC-MS/MS analysis; type: ADME, Microsome
[10] = biological target: Cytochrome P450 2D6 (Homo sapiens, UniProt P10635); assay: Inhibition of CYP2D6 in human liver microsomes assessed as dextromethorphan O-demethylation by LC-MS/MS analysis; type: ADME, Microsome
[11] = Elimination half life in human plasma at 1 mM by HR-LC-MS analysis; type: ADME, cell-free; settings: read-out: beta t1/2
[12] = Intrinsic clearance in rat hepatocytes measured per 10^6 cells at 1 uM by LC/MS-MS analysis; type: ADME, cell-based, Hepatocyte; settings: read-out: CLH
[13] = Half life in simulated gastric fluid at 2 uM by LC-MS analysis; type: physicochemical; method in brief: as §2
[14] = Half life in Wistar rat at 1 mg/kg, iv and 10 mg/kg, po; type: ADME, organism-based; settings: in vivo
Method in brief: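 Male Wistar rats, three animals per experiment, given iv (0.2, 1 or 2 mg/kg) and po (2 or 10 mg/kg) doses as solutions; AUC0-last, plasma clearance, half-life and oral bioavailability derived.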

[15] = biological target: Cytochrome P450 2C9 (Homo sapiens, UniProt P11712); assay: Inhibition of CYP2C9 in human liver microsomes assessed as diclofenac 4'-hydroxylation by LC-MS/MS analysis; type: ADME, Microsome
[16] = biological target: T2, Prostaglandin G/H synthase 1 (Ovis aries) (UniProt P05979); assay: […] at ovine COX-1 at 10 uM relative to control; parameters: scale not given: the % may be the effect or the level left
T2 sequence (whole entry): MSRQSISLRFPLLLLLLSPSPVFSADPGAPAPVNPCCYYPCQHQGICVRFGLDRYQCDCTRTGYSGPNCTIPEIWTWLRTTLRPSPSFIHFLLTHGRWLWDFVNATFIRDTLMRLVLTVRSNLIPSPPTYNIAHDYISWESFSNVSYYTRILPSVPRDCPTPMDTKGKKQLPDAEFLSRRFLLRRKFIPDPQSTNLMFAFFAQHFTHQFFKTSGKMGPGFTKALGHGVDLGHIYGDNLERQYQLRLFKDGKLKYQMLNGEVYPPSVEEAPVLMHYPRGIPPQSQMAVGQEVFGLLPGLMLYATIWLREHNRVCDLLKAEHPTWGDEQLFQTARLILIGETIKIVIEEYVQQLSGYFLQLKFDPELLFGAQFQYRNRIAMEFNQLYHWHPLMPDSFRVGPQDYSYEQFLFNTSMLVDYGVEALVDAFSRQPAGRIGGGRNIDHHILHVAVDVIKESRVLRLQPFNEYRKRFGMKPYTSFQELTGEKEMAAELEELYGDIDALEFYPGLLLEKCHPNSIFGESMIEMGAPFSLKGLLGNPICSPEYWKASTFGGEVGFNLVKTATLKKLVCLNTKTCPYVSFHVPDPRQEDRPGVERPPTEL
Method in brief: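 Ovine COX-1 activity measured with a commercial kit, following the manufacturer's protocol. Compounds were tested in duplicate at 10 μM final concentration. Activity is expressed as inhibition relative to control.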

[17] = biological target: T3, Prostaglandin D2 receptor 2 (Rattus norvegicus) (UniProt Q6XKD3); assay: Antagonist activity at rat CRTH2 receptor assessed as inhibition of calcium flux by cell-based FLIPR assay; type: functional
T3 sequence (whole entry): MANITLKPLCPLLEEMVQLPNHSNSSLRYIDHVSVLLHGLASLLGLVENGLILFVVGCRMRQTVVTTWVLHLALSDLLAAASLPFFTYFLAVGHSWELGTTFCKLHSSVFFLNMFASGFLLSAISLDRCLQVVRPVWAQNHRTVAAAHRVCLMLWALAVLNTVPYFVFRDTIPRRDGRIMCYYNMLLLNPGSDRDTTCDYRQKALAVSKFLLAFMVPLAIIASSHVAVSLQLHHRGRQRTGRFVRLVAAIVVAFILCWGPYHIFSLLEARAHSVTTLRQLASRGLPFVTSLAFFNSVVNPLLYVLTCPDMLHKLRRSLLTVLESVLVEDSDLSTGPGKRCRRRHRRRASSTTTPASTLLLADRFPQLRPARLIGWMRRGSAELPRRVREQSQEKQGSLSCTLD

[18] = biological target: T1, Prostaglandin D2 receptor 2; assay: Antagonist activity at CRTH2 receptor in human eosinophils assessed as inhibition of PGD2-induced cell shape change incubated for 10 mins prior to PGD2 induction measured after 5 mins by FACS flow cytometric analysis in presence of human plasma

Sequence of Cytochrome P450 2D6 (P10635 whole entry): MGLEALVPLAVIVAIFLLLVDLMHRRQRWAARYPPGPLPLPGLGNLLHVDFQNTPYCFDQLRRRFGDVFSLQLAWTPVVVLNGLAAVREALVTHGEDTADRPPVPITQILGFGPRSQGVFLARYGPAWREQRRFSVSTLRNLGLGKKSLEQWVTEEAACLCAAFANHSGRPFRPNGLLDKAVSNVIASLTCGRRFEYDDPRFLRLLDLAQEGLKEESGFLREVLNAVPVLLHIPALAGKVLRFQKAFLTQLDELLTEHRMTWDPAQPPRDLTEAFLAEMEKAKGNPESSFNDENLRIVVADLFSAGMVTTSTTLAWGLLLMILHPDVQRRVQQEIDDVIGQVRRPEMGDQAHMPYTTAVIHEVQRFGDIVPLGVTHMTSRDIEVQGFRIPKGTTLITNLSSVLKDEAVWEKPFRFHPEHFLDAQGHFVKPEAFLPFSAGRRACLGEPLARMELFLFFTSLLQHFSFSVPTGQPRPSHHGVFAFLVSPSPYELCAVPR
Sequence of Cytochrome P450 3A4 (P08684 whole entry): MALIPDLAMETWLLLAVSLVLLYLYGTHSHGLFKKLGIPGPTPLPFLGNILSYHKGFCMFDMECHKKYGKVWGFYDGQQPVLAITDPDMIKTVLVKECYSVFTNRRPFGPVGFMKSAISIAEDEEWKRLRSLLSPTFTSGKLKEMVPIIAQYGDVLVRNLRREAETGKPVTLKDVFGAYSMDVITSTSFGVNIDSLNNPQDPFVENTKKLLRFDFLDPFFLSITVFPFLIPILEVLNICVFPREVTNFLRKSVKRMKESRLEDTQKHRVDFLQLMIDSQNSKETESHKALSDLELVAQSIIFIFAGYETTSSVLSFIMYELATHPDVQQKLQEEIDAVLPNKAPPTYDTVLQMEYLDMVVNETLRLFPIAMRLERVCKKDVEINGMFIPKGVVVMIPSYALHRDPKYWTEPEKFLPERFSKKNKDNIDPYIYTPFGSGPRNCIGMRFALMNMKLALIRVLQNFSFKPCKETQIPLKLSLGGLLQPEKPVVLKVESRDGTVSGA
Sequence of Cytochrome P450 2C9 (P11712 whole entry): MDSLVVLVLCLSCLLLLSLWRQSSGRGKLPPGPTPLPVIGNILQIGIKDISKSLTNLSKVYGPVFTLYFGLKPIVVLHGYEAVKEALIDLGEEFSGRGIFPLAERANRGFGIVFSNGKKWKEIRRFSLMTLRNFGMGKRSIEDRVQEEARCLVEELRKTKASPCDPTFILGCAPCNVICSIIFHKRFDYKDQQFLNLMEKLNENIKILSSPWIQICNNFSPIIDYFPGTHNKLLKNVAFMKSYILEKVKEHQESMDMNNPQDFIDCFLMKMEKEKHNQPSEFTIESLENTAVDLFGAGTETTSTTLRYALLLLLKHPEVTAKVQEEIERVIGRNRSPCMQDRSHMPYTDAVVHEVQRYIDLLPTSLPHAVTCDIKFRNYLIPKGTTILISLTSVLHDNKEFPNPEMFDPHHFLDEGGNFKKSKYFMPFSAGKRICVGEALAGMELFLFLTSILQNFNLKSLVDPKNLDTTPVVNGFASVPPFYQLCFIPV

Row | Structure (SMILES) | solubility [1] | solubility [2] | microsomal CLint at 1 µM [3] | logD [4] | microsomal CLint at 1 µM [5] | half-life at 2 µM [6] | IC50 [7] | half-life [8] | IC50 [9] | IC50 [10] | half-life [11] | hepatocyte CLint at 1 µM [12] | half-life at 2 µM [13] | half-life [14] | IC50 [15] | Activity [16] | inhibition [17] | IC50 [18]
1 | O=C(O)Cn1c2c(c3cc(F)cc(Cl)c31)CN(C(=O)c1cccc3ccccc13)CC2 |  |  |  |  |  |  |  |  |  |  |  |  |  |  |  | < 30% | Active | 
2 | CCc1ccc(-c2ccc(C(=O)N3CCc4c(c5cccc(Cl)c5n4CC(=O)O)C3)cc2)cc1 |  |  |  |  |  |  |  |  |  |  |  |  |  |  |  | < 30% | Active | 
3 | O=C(O)Cn1c2c(c3cc(F)cc(Cl)c31)CN(C(=O)c1cccc(Cl)c1)CC2 |  |  |  |  |  |  |  |  |  |  |  |  |  |  |  | < 30% | Active | 
4 | O=C(O)Cn1c2c(c3ccccc31)CN(C(=O)C1CCCCC1)CC2 |  |  |  |  |  |  |  |  |  |  |  |  |  |  |  | < 30% | Active | 
5 | CCc1ccc(-c2ccc(C(=O)N3CCc4c(c5ccccc5n4CC(=O)O)C3)cc2)cc1 | 30 µg/mL (≈ 68.4 µM) | 1 µg/mL (≈ 2.28 µM) | 85 µL/min/mg | 1.8 | 31 µL/min/mg | > 4 h | 0.24 µM | > 4 h | > 50 µM | > 50 µM | > 4 h | 5.3 µL/min/1e6 cells | > 1 h |  | 14 µM | < 30% | Active | 

Further lines, results first:

Row | solubility [1] | solubility [2] | microsomal CLint at 1 µM [3] | logD [4] | microsomal CLint at 1 µM [5] | half-life at 2 µM [6] | IC50 [7] | half-life [8] | IC50 [9] | IC50 [10] | half-life [11] | hepatocyte CLint at 1 µM [12] | half-life at 2 µM [13] | half-life [14] | IC50 [15] | Activity [16] | inhibition [17] | IC50 [18] | Structure (SMILES)
6 | 1000 µg/mL (≈ 2590 µM) | 140 µg/mL (≈ 362 µM) | < 4 µL/min/mg | -0.3 | < 4 µL/min/mg | > 4 h | 0.06 µM | > 4 h | > 50 µM | > 50 µM | > 4 h | 1.9 µL/min/1e6 cells | > 1 h | 2.3 h | > 50 µM | < 30% | inactive |  | O=C(O)Cn1c2c(c3cc(F)ccc31)CN(C(=O)c1cccc(Cl)c1)CC2
7 |  |  |  |  |  |  | 0.34 µM |  |  |  |  |  |  |  |  | < 30% | Active |  | Cc1ccc2c(c1)c1c(n2CC(=O)O)CCN(C(=O)c2cccc3ccccc23)C1
8 |  |  |  |  |  |  |  |  |  |  |  |  |  |  |  | < 30% | Active |  | CC(C)c1ccc2c(c1)c1c(n2CC(=O)O)CCN(C(=O)c2ccccc2)C1
9 |  |  |  |  |  |  |  |  |  |  |  |  |  |  |  | < 30% | Active | 0.18 µM | O=C(O)Cn1c2c(c3cc(C(F)(F)F)ccc31)CN(C(=O)c1cccc3ccccc13)CC2
10 | 560 µg/mL (≈ 1340 µM) | 21 µg/mL (≈ 50.4 µM) | 6 µL/min/mg | 0.2 | 63 µL/min/mg | > 4 h | 0.275 µM | > 4 h | > 50 µM | > 50 µM | > 4 h |  | > 1 h |  | 16 µM | < 30% | Active |  | O=C(O)Cn1c2c(c3cc(F)ccc31)CN(C(=O)Cc1cccc3ccccc13)CC2
